Experiments:
OvCHT1 = target: T1, OvCHT1 (Onchocerca volvulus, UniProt Q25615); experiment: O. volvulus chitinase; type: biochemical; settings: 10 μM final concentration, relative to control (0.5% DMSO in water)
T1 sequence (Q25615 22-497): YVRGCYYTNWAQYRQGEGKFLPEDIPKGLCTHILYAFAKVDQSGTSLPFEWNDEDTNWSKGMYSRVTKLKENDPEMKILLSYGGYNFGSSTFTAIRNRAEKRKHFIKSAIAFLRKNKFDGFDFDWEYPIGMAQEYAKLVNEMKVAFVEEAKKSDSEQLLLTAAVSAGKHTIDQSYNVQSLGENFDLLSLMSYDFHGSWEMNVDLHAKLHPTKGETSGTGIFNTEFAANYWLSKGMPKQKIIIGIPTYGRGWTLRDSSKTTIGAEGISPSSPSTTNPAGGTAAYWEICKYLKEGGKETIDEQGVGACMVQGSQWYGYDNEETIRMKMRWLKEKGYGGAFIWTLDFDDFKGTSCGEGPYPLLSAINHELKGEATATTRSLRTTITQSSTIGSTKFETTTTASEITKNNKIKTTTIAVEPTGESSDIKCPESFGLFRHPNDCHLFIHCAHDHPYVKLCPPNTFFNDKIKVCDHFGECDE

BmCHT1 = target: T2, BmCHT1 (Brugia malayi, UniProt P29030); experiment: Chitinase activity assay, Brugia malayi chitinase; type: biochemical; settings: 10 μM final concentration
T2 sequence (P29030 23-504): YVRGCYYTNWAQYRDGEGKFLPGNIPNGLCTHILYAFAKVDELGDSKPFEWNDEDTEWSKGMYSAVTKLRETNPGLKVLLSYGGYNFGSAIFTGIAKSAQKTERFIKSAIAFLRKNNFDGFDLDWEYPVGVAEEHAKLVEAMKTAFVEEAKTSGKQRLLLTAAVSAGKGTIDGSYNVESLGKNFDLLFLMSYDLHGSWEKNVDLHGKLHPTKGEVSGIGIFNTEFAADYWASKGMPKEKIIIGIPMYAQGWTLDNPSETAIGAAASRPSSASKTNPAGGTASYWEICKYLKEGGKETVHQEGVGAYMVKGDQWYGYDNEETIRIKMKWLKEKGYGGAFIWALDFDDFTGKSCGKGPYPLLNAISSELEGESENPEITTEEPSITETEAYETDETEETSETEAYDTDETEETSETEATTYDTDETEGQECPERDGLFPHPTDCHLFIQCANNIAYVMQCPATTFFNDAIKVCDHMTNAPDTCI

EhCHT1 = experiment: Chitinase activity assay, Entamoeba histolytica chitinase; type: biochemical; settings: 10 μM final concentration
PfCHT1 = target: T3, PfCHT1 (Plasmodium falciparum, UniProt Q8I4R4); experiment: Chitinase activity assay, Plasmodium falciparum chitinase; type: biochemical; settings: 10 μM final concentration
T3 sequence (Q8I4R4 29-378): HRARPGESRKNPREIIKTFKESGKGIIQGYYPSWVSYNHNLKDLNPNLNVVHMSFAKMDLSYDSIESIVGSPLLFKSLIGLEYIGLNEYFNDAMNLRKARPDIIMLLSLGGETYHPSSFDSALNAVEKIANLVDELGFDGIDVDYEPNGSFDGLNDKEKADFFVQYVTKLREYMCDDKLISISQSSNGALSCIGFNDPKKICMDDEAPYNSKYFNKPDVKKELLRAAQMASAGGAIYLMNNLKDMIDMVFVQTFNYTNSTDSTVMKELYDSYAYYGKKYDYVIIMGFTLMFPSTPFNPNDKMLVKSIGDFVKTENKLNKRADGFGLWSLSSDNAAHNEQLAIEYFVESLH

HEK 293T/17 cells [1] = experiment: Mitochondrial-uncoupling assay; type: cell-based, human; settings: 50 μM compound, TMRE staining
Summary of the method: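 HEK 293T/17 cells were trypsinised and suspended at 1−2 × 10^6 cells/mL in DMEM with 10% FBS, then given test compound (50 μM) or DMSO for 30 min at 37 °C. TMRE (~450 nM final) was added for 30 min in the dark at 37 °C. Cells were washed twice in 0.2% BSA/PBS, resuspended, and read by plate fluorescence (em 575 nm). Unstained and DMSO controls were included; mean ± sd, n = 3.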

C. elegans [2] = experiment: Bioaccumulation in C. elegans; type: in vitro ADME, Caenorhabditis elegans; settings: late-stage L4 worms, 10 μM (2 nmol/mg worm), 6 h, LC-MS of homogenates
Summary of the method: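 Synchronised C. elegans grown to late L4 on E. coli OP50 at 25 °C for 40 h, water-washed, and suspended in M9 at ~5−10 worms/μL. Dosed at 10 μM final (~2 nmol/mg worm) from DMSO stock, 6 or 12 h at rt. Washed in 0.1% SDS then water, frozen, lyophilised, weighed, extracted into cold MeOH/MeCN with internal standard. Quantified by LC-ESI-MS against blank-worm calibration; mean ± sd, n = 3.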

O. volvulus L3 larvae [3] = experiment: O. volvulus L3 molting inhibition; type: cell-based, Onchocerca volvulus
HEK 293T/17 cells [4] = experiment: Cell viability assay; type: cell-based, human; settings: 1 and 10 μM, 24 h, MTS assay
Summary of the method: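 HEK 293T/17 cells (2 × 10^4) plated and held 24 h at 37 °C, then exposed to test compound at 1 and 10 μM final. Viability was read by MTS at 0.5 and 24 h after treatment.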

C. elegans [5] = experiment: Metabolism of closantel in C. elegans; type: in vitro ADME, Caenorhabditis elegans
O. volvulus L3 larvae [6] = settings: 100 μM; cited from earlier work

Compound	inhibition of OvCHT1 at single concentration (OvCHT1)	inhibition of BmCHT1 at single concentration (BmCHT1)	inhibition of EhCHT1 at single concentration (EhCHT1)	inhibition of PfCHT1 at single concentration (PfCHT1)	mitochondrial-uncoupling (protonophoric) activity (HEK 293T/17 cells [1])	accumulation in C. elegans (in words) (C. elegans [2])	effect on O. volvulus L3 molting (O. volvulus L3 larvae [3]; 10 μM, 24 h preincubation, molting assessed day 6)	inhibition at 1 µM (O. volvulus L3 larvae [3]; Onchocerca volvulus, read-out: inhibition of O. volvulus L3 molting) [%]	effect on cell viability of HEK 293T/17 cells (HEK 293T/17 cells [4])	sulfation, glycosylation and glucuronidation of the salicylate moiety in C. elegans homogenates (C. elegans [5])	primary metabolic pathway in C. elegans (C. elegans [5]; minor pathway, forms two monoiodoclosantel isomers)	effect on molting of O. volvulus L3 to L4 larvae (O. volvulus L3 larvae [6])
O=C(Nc1ccc(Oc2ccc(Cl)cc2)cc1)c1cc(I)cc(I)c1O [Compound 3h, N-(4-(4-Chlorophenoxy)phenyl)-2-hydroxy-3,5-diiodobenzamide]	complete inhibition	sparing	sparing	sparing	mitochondrial-uncoupling activity	accumulated in C. elegans	completely abolished molting	≤ 84	no considerable effect on cell viability	–	–	–
Cc1cc(C(C#N)c2ccc(Cl)cc2)c(Cl)cc1NC(=O)c1cc(I)cc(I)c1O (centres unmarked) [Compound 1, closantel]	–	–	–	–	mitochondrial-uncoupling activity	accumulated in C. elegans	–	–	–	not observed	reductive deiodination	inhibit the molting

Reference: article PMC4216208 (Journal of Medicinal Chemistry, 2014)
